Fold change data for 6 compounds are collected here from PubChem BioAssay AID463078 (The Scripps Research Institute Molecular Screening Center, 2010).

The source made the active and inactive calls.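 How the source made its calls: active means fold change below the hit cutoff of 0.7; inactive means the rest.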

Chain of Nuclear receptor ROR-alpha (Homo sapiens) (P35398 whole entry, looked up, the tested form may be a part): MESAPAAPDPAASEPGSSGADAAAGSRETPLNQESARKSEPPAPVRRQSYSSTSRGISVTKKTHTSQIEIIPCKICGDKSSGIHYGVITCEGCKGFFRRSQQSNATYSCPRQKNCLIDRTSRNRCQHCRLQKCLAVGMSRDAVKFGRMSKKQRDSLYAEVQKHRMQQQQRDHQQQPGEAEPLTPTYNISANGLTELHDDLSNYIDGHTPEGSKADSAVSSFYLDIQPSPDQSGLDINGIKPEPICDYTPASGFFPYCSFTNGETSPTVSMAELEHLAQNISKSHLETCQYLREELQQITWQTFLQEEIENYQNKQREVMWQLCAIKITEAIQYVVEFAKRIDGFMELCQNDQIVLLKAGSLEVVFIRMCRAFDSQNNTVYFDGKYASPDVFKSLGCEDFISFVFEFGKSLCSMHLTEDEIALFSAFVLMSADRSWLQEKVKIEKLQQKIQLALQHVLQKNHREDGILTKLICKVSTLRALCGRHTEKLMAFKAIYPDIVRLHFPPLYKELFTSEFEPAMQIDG

This experiment has as its target Nuclear receptor ROR-alpha (Homo sapiens) (UniProt P35398). Nature of the experiment: inhibitors of RORa reporter activity, late-stage follow-up, RORA inverse agonist project, cell-based, luminescence, assay provider (AID 463078). As to conditions: HEK293T GAL4-RORa LBD luciferase reporter, 20 h; at 10 µM; active compounds read low. The method in brief:
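System: HEK293T cells with GAL4-RORα LBD and UAS-luciferase. Incubation: 20 h compound exposure. Control set: DMSO vehicle wells. Signal: luminescence. Repeats: six replicates per compound. Evaluation: fold change in luminescence, treated versus DMSO-treated cells, replicate-averaged. Compound: single nominal 10 µM dose per test compound.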
Turning to `O=S(=O)(Nc1ccc(C(O)(C(F)(F)F)C(F)(F)F)cc1)c1cccs1`, the fold change was 0.63.
In the case of `O=C(Nc1ccc(C(O)(C(F)(F)F)C(F)(F)F)cc1)c1ccccc1C(F)(F)F`, the fold change was 0.806 (inactive).
Then `O=C(Nc1ccc(C(O)(C(F)(F)F)C(F)(F)F)cc1)c1c(F)cccc1F`, with 0.944 (inactive); and `O=C(Nc1ccc(C(O)(C(F)(F)F)C(F)(F)F)cc1)c1ccc(F)cc1Cl`, with 1.1 (inactive).
The result for `O=C(Nc1ccc(C(O)(C(F)(F)F)C(F)(F)F)cc1)c1ccc(Cl)cc1` reads 1.23 (inactive); that for `O=C(Nc1ccc(C(O)(C(F)(F)F)C(F)(F)F)cc1)c1ccc(F)cc1F`, 1.71 (inactive).
